Source: PubChem
In the library only some 2.7% were active in any assay of this set; here they are far more common.
TCR-CD3 inh – inhibitors of human TCR-CD3 interaction | TAMRA-labeled TCR probe fluorescence, biochemical | inhibition, % at 9.4 µM | 360,000 compounds, 0.37% hits | AID 651800;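 note: recombinant mutant TCR 2C K166C tagged with TAMRA read by polarization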
HTRA1 inh – inhibitors of human serine peptidase HTRA1; recombinant HTRA1, FP-rhodamine activity-based probe, fluorescence polarization; inhibition, % at 5.96 µM; 340,000 compounds, 0.5% hits; AID 504803; in the data active = inhibition above about 36%
PRMT1 inh – PRMT1 (human) inhibition, primary screen | recombinant PRMT1, activity-based probe fluorescence polarization | inhibition, % at 2.79 µM | 370,000 compounds, 1.3% hits | AID 652257;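 active = inhibition above about 21% made by adding two undisclosed values, limit read from the data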
Target sequence (Q99873 whole entry, looked up): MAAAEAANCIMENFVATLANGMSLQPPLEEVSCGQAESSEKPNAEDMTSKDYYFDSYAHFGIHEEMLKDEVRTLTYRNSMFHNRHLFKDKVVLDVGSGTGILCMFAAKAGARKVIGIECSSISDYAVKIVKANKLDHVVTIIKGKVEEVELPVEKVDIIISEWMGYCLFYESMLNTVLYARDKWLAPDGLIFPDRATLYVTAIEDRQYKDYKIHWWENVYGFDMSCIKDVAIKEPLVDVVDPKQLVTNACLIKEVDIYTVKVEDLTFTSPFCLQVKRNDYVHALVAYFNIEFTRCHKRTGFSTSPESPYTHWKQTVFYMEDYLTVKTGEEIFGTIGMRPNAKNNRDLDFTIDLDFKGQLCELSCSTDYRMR
mABHD4 FP – inhibitors of mouse ABHD4. inhibition, % at 8.92 µM. 370,000 compounds, 0.54% hits. Q8VD66. AID 720543. purified mABHD4, FP-Rh probe fluorescence polarization;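 active = inhibition exceeding the mean over every tested compound plus 3 SD, cut at about 30% in these data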
Target sequence (Q8VD66 whole entry, looked up): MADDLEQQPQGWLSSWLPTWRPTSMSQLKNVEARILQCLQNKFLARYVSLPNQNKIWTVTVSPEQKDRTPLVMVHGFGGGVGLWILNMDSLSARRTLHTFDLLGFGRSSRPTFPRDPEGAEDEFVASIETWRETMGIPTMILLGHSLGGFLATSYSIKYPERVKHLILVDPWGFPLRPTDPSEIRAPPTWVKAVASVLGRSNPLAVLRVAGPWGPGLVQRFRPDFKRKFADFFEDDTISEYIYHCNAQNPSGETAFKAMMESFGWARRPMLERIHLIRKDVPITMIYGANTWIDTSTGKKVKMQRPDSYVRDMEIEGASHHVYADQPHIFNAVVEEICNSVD
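Assay system: mouse ABHD4 enzyme, wild type / Also added: fluorescent activity-based probe FP-Rh / Doses: single nominal dose of 8.92 µM, 0.89% DMSO final / Timing: 45 min compound pre-incubation plus 60 min probe step, 25 °C / Signal: FP readout, ex 525 nm / em 598 nm / Control set: S159A mutant/DMSO as 100%, compound-well median as 0%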
SIAE primary – inhibitors of human sialic acid acetylesterase SIAE; SIAE FP-Rh probe binding, fluorescence polarization; inhibition, % at 9.66 µM; 370,000 compounds, 0.69% hits;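 active = inhibition above a cutoff: mean of compounds within the control limits plus 3 SD of those, cut at about 17% in these data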
HTRA1 inh conf – confirmation of human HTRA1 inhibitors | shares compounds with HTRA1 inh | recombinant HTRA1, FP-rhodamine activity-based probe, fluorescence polarization | inhibition, % at 5.96 µM | 1,600 compounds, 66% hits | AID 540248;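 active = mean inhibition over three repeats above a set limit taken from the earlier primary screen, cut at about 37% in these data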;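 note: inhibitors block probe binding so polarization drops and inhibition rises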
BSA probe FL – interferes with TAMRA-BSA probe, flagging TCR-CD3 hits; shares compounds with TCR-CD3 inh; TAMRA-labeled BSA probe fluorescence counterscreen; inhibition, % at 9.4 µM; 1,200 compounds, 10% hits; in the data active = inhibition above about 23%
TCR-CD3 inh conf – TCR-CD3 interaction inhibition, confirmation. shares compounds with TCR-CD3 inh. TAMRA-labeled TCR probe fluorescence binding assay. inhibition, % at 9.4 µM. 1,200 compounds, 48% hits. AID 652036
PRMT1 confirm – PRMT1 (human) inhibition, FP confirmation; recombinant His-PRMT1, activity-based probe fluorescence polarization; inhibition, % at 2.79 µM; 3,300 compounds, 42% hits; shares compounds with PRMT1 inh;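 active = mean inhibition across replicates above the hit cutoff derived for the earlier primary screen, cut at about 22% in these data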
mABHD4 conf – confirmation of mouse ABHD4 inhibitors | shares compounds with mABHD4 FP | purified mABHD4, FP-Rh probe fluorescence polarization | inhibition, % at 8.92 µM | 1,800 compounds, 55% hits | AID 720658;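 active = mean inhibition across replicates above the hit cutoff set in the primary screen, cut at about 30% in these data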
SIAE inh conf – confirmation of human SIAE inhibitors; SIAE FP-Rh activity-based probe, fluorescence polarization; inhibition, % at 9.66 µM; 2,300 compounds, 13% hits; shares compounds with SIAE primary;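 active = mean inhibition of the replicates above the hit cutoff set in the primary screen, cut at about 17% in these data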;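 note: inhibitors lower polarization as more probe stays unbound to SIAE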
Of the large screens only hits and unclear results are named; the others gave an inactive call (follow-up assays come after a bar, where shown). Cut-off read from the data, not from the text of the source, unless noted: active = inhibition above about 19%; inactive = the rest.

CCSc1n[nH]c(=O)n1C	none (no result: HTRA1 inh)
COc1ccc(C(=O)N2CCC[C@@H]2C(=O)N2CCC[C@@H]2C(=O)NCc2ccccc2)cc1F	none (no result: HTRA1 inh)
CCN1/C(=C/C=C/c2oc3ccc(-c4ccccc4)cc3[n+]2CC)Oc2ccc(-c3ccccc3)cc21	TCR-CD3 inh 105, HTRA1 inh 114, mABHD4 FP 72, SIAE primary 68 | HTRA1 inh conf 108 | BSA probe FL 152 | TCR-CD3 inh conf 58 | mABHD4 conf 89 | SIAE inh conf inactive
Nc1cccc2c(=O)c3ccccc3[nH]c12	HTRA1 inh 55, mABHD4 FP 60, SIAE primary 30 | HTRA1 inh conf inactive | mABHD4 conf 41 | SIAE inh conf inactive
Cc1ccc(S(=O)(=O)/C=C2\OCc3ccccc32)cc1	none (no result: HTRA1 inh)
Cc1ccc2[nH]c(C)c(/C=N/Nc3nc4ccccc4s3)c2c1	HTRA1 inh 49, mABHD4 FP 31, SIAE primary 41 | HTRA1 inh conf 53 | mABHD4 conf 43 | SIAE inh conf inactive
CCOC(=O)c1nc(Nc2ccc(Nc3ccccc3)cc2)c2ccccc2n1	HTRA1 inh 46, SIAE primary 22 | HTRA1 inh conf 60 | SIAE inh conf inactive
COc1cc(/C=N/Nc2nc3ccccc3[nH]c2=O)ccc1O	none
CCN(CC)Cc1cc(Nc2c3ccccc3nc3c4ccccc4n(C)c23)cc(CN(CC)CC)c1O	HTRA1 inh 38, PRMT1 inh 45, mABHD4 FP 33, SIAE primary 17 | HTRA1 inh conf inactive | SIAE inh conf inactive
Cc1cccc(NC(=S)N(C)C)c1C	none
CC[C@]1(C(=O)OC)[C@H]2C(=O)N(Cc3ccccc3)C(=O)[C@H]2[C@H]2CN(C)C(=NCc3ccccc3)N21	none (no result: TCR-CD3 inh, PRMT1 inh, mABHD4 FP, SIAE primary)
COC(=O)c1ccccc1-c1c2ccc(=N)cc-2oc2cc(N)ccc12	TCR-CD3 inh active, HTRA1 inh 136, PRMT1 inh active, mABHD4 FP active, SIAE primary active | HTRA1 inh conf 142 | BSA probe FL active | TCR-CD3 inh conf active | mABHD4 conf 183 | SIAE inh conf active
O=C(N/N=C/c1c(O)ccc2ccccc12)c1ccc(CO)nc1	TCR-CD3 inh 34, HTRA1 inh 48, SIAE primary 35 | HTRA1 inh conf 46 | BSA probe FL inactive | TCR-CD3 inh conf 25 | SIAE inh conf inactive
COc1cccc2c1C(=O)c1c(O)c3c(c(O)c1C2=O)CC(O)(C(=O)CO)CC3OC1CC(N(C)C)C(O)C(C)O1 (centres undefined)	TCR-CD3 inh 148, HTRA1 inh 68, PRMT1 inh 193, mABHD4 FP 79, SIAE primary 61 | HTRA1 inh conf 66 | BSA probe FL 167 | TCR-CD3 inh conf 136 | PRMT1 confirm 148 | mABHD4 conf 61 | SIAE inh conf 40
CCOc1ccc(/C=N/NC(=O)c2nnn(-c3nonc3N)c2-c2ccc(OCC)cc2)cc1	none
O=C(O)c1ccc(N=NN2CCCCCC2)cc1	none
Cc1c2cc(O)c(=O)cc-2oc2cc(O)c(O)cc12	TCR-CD3 inh 184, HTRA1 inh 49, PRMT1 inh 67, mABHD4 FP 35, SIAE primary 56 | HTRA1 inh conf 125 | BSA probe FL active | TCR-CD3 inh conf active | PRMT1 confirm 137 | SIAE inh conf 104
CNc1ccccc(-c2ccc3ccccc3n2)c1=O	HTRA1 inh 38, PRMT1 inh 24, mABHD4 FP 36, SIAE primary 21 | HTRA1 inh conf inactive | mABHD4 conf inactive | SIAE inh conf inactive
Cc1ccc(C(=O)OCc2nc3ccsc3c(=O)[nH]2)o1	none
Oc1ccc2ccccc2c1/C=C/c1ccc2c(Br)cc(Br)c(O)c2n1	HTRA1 inh 66, mABHD4 FP 34, SIAE primary 23 | HTRA1 inh conf 69 | mABHD4 conf inactive | SIAE inh conf inactive
C#CCN1CC(COc2ccccc2)Oc2cccc(Oc3ccc(OC)cc3)c2S1(=O)=O (centres undefined)	none (no result: HTRA1 inh)
Nc1cc(N)cc(-c2nc3ccccc3[nH]2)c1	HTRA1 inh 47, SIAE primary 31 | HTRA1 inh conf inactive | SIAE inh conf inactive
Oc1ccc(C2=Nn3c(nnc3-c3ccco3)SC2)cc1O	TCR-CD3 inh 22, HTRA1 inh 44, mABHD4 FP 43, SIAE primary 30 | HTRA1 inh conf inactive | mABHD4 conf 40 | SIAE inh conf inactive
COC(=O)CC1N(S(=O)(=O)c2ccc(C)cc2)c2ccccc2C1(C(=O)OC)C(=O)OC (centres undefined)	none (no result: HTRA1 inh)
COc1ccccc1N(CC(=O)N1CCN(Cc2ccccc2)CC1)S(=O)(=O)c1ccccc1	none
Oc1ccc(NCc2ccccc2OCc2ccccc2)cc1	TCR-CD3 inh 26, HTRA1 inh 49, mABHD4 FP 81, SIAE primary 39 | HTRA1 inh conf inactive | BSA probe FL inactive | TCR-CD3 inh conf inactive | mABHD4 conf inactive | SIAE inh conf inactive
O=C1C=CC2=C3c4cc(O)c(O)cc4CC3(O)COC2=C1O (centres undefined)	TCR-CD3 inh 88, HTRA1 inh 45, PRMT1 inh 56, SIAE primary 28 | HTRA1 inh conf 44 | BSA probe FL inactive | TCR-CD3 inh conf 93 | SIAE inh conf inactive
CCC(C)(C)NC(=O)Cc1ccc(F)cc1	none (no result: HTRA1 inh)
O=c1c2ccccc2nc(COc2ccccc2)n1/N=C/c1cc([N+](=O)[O-])ccc1O	TCR-CD3 inh 23, HTRA1 inh 36, SIAE primary 20 | HTRA1 inh conf 47 | BSA probe FL inactive | TCR-CD3 inh conf 43 | SIAE inh conf inactive
COc1cccc(NC(=S)NC(=O)c2cccnc2)c1	none
O=C(CC1Nc2cccc3cccc(c23)NC1=O)Nc1ccccc1 (centres undefined)	HTRA1 inh 72, mABHD4 FP 32, SIAE primary 23 | HTRA1 inh conf inactive | mABHD4 conf 42 | SIAE inh conf inactive
O=C(OCC(=O)N1CCN(C(=O)c2ccco2)CC1)c1cc(-c2ccco2)nc2ccccc12	none (no result: TCR-CD3 inh, PRMT1 inh, mABHD4 FP, SIAE primary)
